In the library only some 1.4% were active in any assay of this set; here they are far more common.
mABHD4 FP: ABHD4 inhibitors, primary screen, biochemical, fluorescence polarization, mouse | AID 720543, 2013 | inhibition, % at 8.92 µM | purified mABHD4, FP-Rh probe fluorescence polarization | (Lyso)-N-acylphosphatidylethanolamine lipase (Mus musculus), Q8VD66 | 0.54% of 370,000 active;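 active means inhibition exceeding the mean over every tested compound plus 3 SD, cut at about 30% in these data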;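 further: 0% = plate median of compound wells and 100% = S159A mutant with DMSO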
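Test system: mABHD4 protein | Buffer or medium: HEPES pH 7.0 buffer, 150 mM NaCl, 0.01% Pluronic F-127 | Probe or stimulus: FP-Rh fluorescent activity-based probe, added after compound pre-incubation | Timing: Pre-incubation 45 min, probe exposure 60 min, at 25 °C | Technique: Fluorescence polarization, excitation 525 nm, emission 598 nm, BODIPY TMR filters | Repeats: Single well per compound (singlicate)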
HTRA1 inhibitor: HTRA1 serine protease inhibitors, primary screen, biochemical, fluorescence polarization, HTS; recombinant HTRA1, FP-rhodamine activity-based probe; AID 504803, 2011; 0.5% of 340,000 active; Q92743; inhibition, % at 5.96 µM; in the data active means inhibition above about 36%;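 further: 0% = enzyme with DMSO and 100% = wells lacking enzyme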
SIAE inh: human SIAE inhibitors, primary screen, biochemical, fluorescence polarization, FP-Rh probe, 1536-well HTS; Sialate O-acetylesterase (Homo sapiens), Q9HAT2; SIAE FP-Rh probe binding; inhibition, % at 9.66 µM; 0.69% of 370,000 active;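 active means inhibition above a cutoff: mean of compounds within the control limits plus 3 SD of those, cut at about 17% in these data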;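 further: 0% = plate median of compound wells and 100% = probe without SIAE protein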
Target sequence (Q9HAT2 whole entry, looked up): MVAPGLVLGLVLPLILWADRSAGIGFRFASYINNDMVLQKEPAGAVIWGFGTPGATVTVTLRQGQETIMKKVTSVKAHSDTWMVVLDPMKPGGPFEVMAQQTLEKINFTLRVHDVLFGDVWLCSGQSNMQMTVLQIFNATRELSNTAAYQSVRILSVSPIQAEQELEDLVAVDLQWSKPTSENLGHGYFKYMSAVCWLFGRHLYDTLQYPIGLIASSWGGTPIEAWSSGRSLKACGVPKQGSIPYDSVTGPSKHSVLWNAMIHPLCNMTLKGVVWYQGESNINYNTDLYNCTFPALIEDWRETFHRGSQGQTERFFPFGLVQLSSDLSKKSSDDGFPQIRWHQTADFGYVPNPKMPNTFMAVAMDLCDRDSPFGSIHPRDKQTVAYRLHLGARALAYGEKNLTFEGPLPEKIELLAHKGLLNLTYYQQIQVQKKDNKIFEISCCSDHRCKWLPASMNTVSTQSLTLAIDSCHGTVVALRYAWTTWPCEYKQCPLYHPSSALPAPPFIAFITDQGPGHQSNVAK
RBBP9 inhibitor: human RBBP9 inhibitors, primary screen, biochemical, fluorescence polarization, FP-Rh probe, HTS | Serine hydrolase RBBP9 (Homo sapiens), O75884 | recombinant RBBP9 | inhibition, % at 7.94 µM | 0.2% of 220,000 active;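 active means inhibition above the campaign mean of all tested compounds plus 3 SD, cut at about 14% in these data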;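 further: plate controls were DMSO wells with RBBP9 for no effect and wells lacking RBBP9 protein for full effect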
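System: RBBP9 protein | Quantity: 2.5 µM RBBP9 dispensing solution, before mixing | Reagent: FP-Rh probe, 375 nM dispensing solution | Timing: Enzyme-compound preincubation 30 min, then probe labeling 45 min, 25 °C | Measured by: Fluorescence polarization | Read-out: % inhibition | Replication: One well per compound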
RBBP9 inh conf: human RBBP9 inhibitors, retest, confirmation, biochemical, fluorescence polarization, FP-Rh probe, triplicate; shares compounds with RBBP9 inhibitor; recombinant RBBP9; inhibition, % at 7.94 µM; 36% of 410 active;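 active means inhibition above the hit cutoff derived for the primary screen, cut at about 15% in these data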;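 further: 0% = RBBP9 with DMSO and 100% = wells lacking RBBP9 protein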
Numbers without * were called inactive; / = no result given.

SMILES	mABHD4 FP	HTRA1 inhibitor	SIAE inh	RBBP9 inhibitor	others
Cc1noc(C)c1S(=O)(=O)Nc1ccc(C(=O)N2CCC(C)CC2)cc1	/	/	/	18.2*	RBBP9 inh conf=6.8
C[C@H]1CN([C@@H](C)CO)C(=O)CCCn2cc(nn2)CO[C@@H]1CN(C)C(=O)Nc1ccc2c(c1)OCCO2	0.6	-3.9	3.9	/
CC1OC(Nc2ccc(N=Nc3ccccc3)cc2)C(O)C(O)C1O (configuration not stated)	6.3	6.3	2.9	5.5
CCc1nc(C)ccc1OCC(=O)NCCCN(C)C	16.6	9.0	19.8*	-3.3
CCC(NC(=O)NCc1ccccc1)(C(F)(F)F)C(F)(F)F	-3.2	8.3	5.2	-2.8
COc1cc(/C=N/Nc2nc3c(c(=O)n(C)c(=O)n3C)n2Cc2ccccc2)ccc1OC(=O)c1ccco1	0.0	-1.5	21.1*	7.1
COc1cccc(CN(C(=O)c2ccco2)C(C(=O)NC2CCCC2)c2cccnc2)c1 (configuration not stated)	-4.0	-0.2	135.3*	-9.3
CC(C)(C)OC(=O)N1CCC(C(=O)Nc2cccc(C(=O)NCc3ccccc3)c2)CC1	-7.2	-7.8	0.0	/
O=C(CSc1nnc(-c2ccco2)o1)c1ccccc1	1.9	-6.0	-1.0	-1.6
Cc1cc(C)c(S(=O)(=O)/N=C2/C=C(Sc3ncn[nH]3)C(=O)c3ccccc32)cc1C	42.8*	22.1	19.9*	8.3
CC(=O)Nc1ccc(C(=O)OCC(=O)c2cccc([N+](=O)[O-])c2)cc1	-0.4	-4.8	0.9	1.1
CCN(CC)CCCN1C=C2C(=O)C(C)(OC(=O)CCC(=O)OC)C(=O)C(Br)=C2C=C1c1ccc(OC)cc1 (configuration not stated)	15.3	19.8	2.9	/
Cc1ccc(C)c(N2C(=N)S/C(=C\c3ccc(-c4ccccc4C(=O)O)o3)C2=O)c1	33.9*	-13.1	2.3	-7.0
COc1cccc(CN(C(=O)Cc2c[nH]c3ccccc23)C(C(=O)NC2CCCCC2)c2ccc(C)o2)c1 (configuration not stated)	-6.4	-32.8	18.0*	-7.4
O=C(O)c1cccc(N2C(=O)/C(=C/c3ccc(SCc4ccc(Cl)cc4)o3)SC2=S)c1	32.2*	0.7	-5.1	-5.0
COc1ccc(S(=O)(=O)Nc2ccc(N3CCOCC3)cc2)cc1	2.0	-2.3	7.6	/
CCOc1ccc(S(=O)(=O)Nc2nc3ccccc3nc2Nc2ccc(N3CCOCC3)cc2)cc1	5.8	10.4	6.5	16.9*	RBBP9 inh conf=11.2
CC(C)=CC(=O)OCc1csc(CC(=O)Nc2ccccc2C)n1	5.0	-1.9	-2.0	/
COc1ccc2c(c1)CC(C1(O)C(=O)Nc3ccccc31)C2=O (configuration not stated)	1.6	6.7	-11.0	19.0*	RBBP9 inh conf=1.7
Cc1cccc2cc(CN(CCCN(C)C)C(=S)NCCc3ccccc3)c(=O)[nH]c12	-0.5	5.8	1.6	17.1*	RBBP9 inh conf=26.7*
Cc1cc2nc3ccc(=[N+](C)C)cc-3sc2cc1N	/	28.5	/	7.6
O=C1C(C2=C(O)c3ccccc3C2=O)=Nc2ccccc21	40.4*	21.9	9.6	3.8
COc1ccc(-c2cc(C(F)(F)F)n3nc(C(=O)Nc4cc(C)on4)cc3n2)cc1OC	3.2	8.1	18.1*	4.9
O=c1[nH]c2ccccc2c(O)c1O	-2.0	7.0	3.5	15.6*
Cc1cc(O)c(C=O)c2c1C(=O)Oc1c(CO)c(O)c3c(c1O2)C(O)OC3=O (configuration not stated)	/	41.1*	/	31.6*
C/C(=N\NC(=O)c1ccc(Br)cc1)C1C(=O)c2ccccc2C1=O	36.0*	40.0*	0.3	-2.9
O=C1c2ccccc2NC(c2cccc(O)c2)N1Cc1ccco1 (configuration not stated)	-3.5	2.0	5.4	14.7*	RBBP9 inh conf=29.3*
NC(N)=NS(=O)(=O)c1ccc(NC(=S)NC(=O)/C=C/c2ccco2)cc1	14.3	-0.3	-6.6	-1.9
O=C(CSc1nnc(COc2ccc(Cl)cc2)o1)N(c1ccccc1)C1CCS(=O)(=O)C1 (configuration not stated)	1.7	-8.0	-8.0	/

Screening data (PubChem BioAssay)
